Source: ChEMBL document CHEMBL3817826, “H2S-Donating Doxorubicins May Overcome Cardiotoxicity and Multidrug Resistance” (J Med Chem, 2016)
Activity calls are given as the source filed them. No cut-off for these calls is given here.

Key:
[1] = molecular target: DNA topoisomerase 2-alpha (Homo sapiens) (UniProt P11388); assay: Inhibition of human topoisomerase 2-mediated DNA cleavage at 5 uM using supercoiled pHOT1 plasmid as substrate by agarose gel electrophoresis
[2] = Stability of compound in pre-heated IMDM at 200 uM at 37 degC by RP-HPLC analysis; format: physicochemical
How it was run: (§1)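 10 mM DMSO stock diluted into medium pre-warmed to 37 °C, giving 200 μM final, then incubated at 37 °C. Aliquots diluted 1:1 with acetonitrile/0.1% HCOOH, filtered and run on RP-HPLC, quantified against 1–200 μM standards. t1/2 from one-phase exponential decay fit, at least triplicate.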

[3] = Induction of H2S release from compound in IMDM at 100 uM incubated for 1 to 24 hrs using DNS-Az by fluorimetric assay-based HPLC analysis; format: physicochemical
How it was run: (§2)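 Compound at 200 μM initial (half concentration for two low-solubility compounds) in medium or human serum at 37 °C with dansyl azide. Sampled at 1, 4 and 24 h, diluted with CH3CN, spun and filtered. Isocratic RP-HPLC with fluorescence ex 340/em 535 nm. Dansyl amide peak quantified against NaHS calibration as H2S index. At least triplicate.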

[4] = Half life of compound in pre-heated DMEM at 200 uM at 37 degC by RP-HPLC analysis; format: physicochemical; how it was run: as §1
[5] = Half life of compound assessed as human serum esterase-mediated degradation at 100 uM by RP-HPLC analysis; format: ADME
How it was run: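 10 mM DMSO stock added to human serum pre-warmed to 37 °C, giving 100 μM final. Samples taken over time and deproteinized with equal volume acetonitrile/0.1% HCOOH, then spun 2150 g 10 min and filtered. Analysed by RP-HPLC against 1–200 μM calibration. t1/2 from one-phase exponential decay fit, at least triplicate.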

[6] = Induction of H2S release from compound in DMEM at 100 uM incubated for 1 to 24 hrs using DNS-Az by fluorimetric assay-based HPLC analysis; format: physicochemical; how it was run: as §2
Serum = assay: Induction of H2S release from compound in human serum at 100 uM incubated for 1 to 24 hrs using DNS-Az by fluorimetric assay-based HPLC analysis; format: functional; how it was run: as §2
H9c2 [7] = assay: Drug uptake in rat H9c2 cells at 5 uM incubated for 24 hrs by fluorimetrical analysis; format: ADME, cell-based; settings: h9c2, 24 h
How it was run: (§3)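 Intracellular drug measured after 24 h exposure to 5 μM. Cell lysates read fluorimetrically at ex 475/em 553 nm with cell-free blank subtracted. Converted by calibration curve to nmol drug/mg cell protein. Duplicate, n = 3, mean ± SD.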

H9c2 [8] = assay: Cytotoxicity in rat H9c2 cells at 5 uM incubated for 24 hrs by LDH release-based spectrofluorimetrical analysis relative to control; format: cell-based; settings: h9c2, 24 h
How it was run: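 Cells exposed 24 h to 5 μM drug in DMEM with 10% FBS at 37 °C, 5% CO2. Medium spun 12,000 × g 5 min. Cells sonicated in 82.3 mM triethanolamine phosphate-HCl pH 7.6. LDH in medium and lysate followed 6 min at 340 nm. Extracellular LDH reported as % of total dish activity, duplicate, n = 3, mean ± SD.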

H9c2 [9] = assay: Cytotoxicity in rat H9c2 cells assessed as intracellular ROS accumulation at 5 uM incubated for 24 hrs by DCFDA-AM probe-based fluorimetrical analysis relative to control; format: cell-based; settings: h9c2, 24 h
How it was run: (§4)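 After 24 h at 5 μM, 1×10^6 cells in 0.5 mL PBS were loaded with 5 μM DCFDA-AM for 30 min at 37 °C, spun and resuspended. Fluorescence read at ex 492/em 517 nm, expressed as nmol ROS/mg cell protein. Duplicate, n = 3, mean ± SD.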

H9c2 [10] = assay: Cytotoxicity in rat H9c2 cells assessed as intracellular ROS accumulation at 5 uM incubated for 24 hrs in presence of hydroxocobalamin by DCFDA-AM probe-based fluorimetrical analysis relative to control; format: cell-based; settings: h9c2, 24 h
How it was run: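 H9c2 cells held 24 h with 5 μM drug plus 100 μM hydroxocobalamin, then loaded with 5 μM DCFDA-AM for 30 min at 37 °C. Fluorescence read at 492/517 nm, expressed as nmol ROS/mg protein. Duplicate, n = 3.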

H9c2 [11] = assay: Cytotoxicity in rat H9c2 cells at 5 uM incubated for 24 hrs in presence of NAC by LDH release-based spectrofluorimetrical analysis relative to control; format: cell-based; settings: h9c2, 24 h
U2OS [12] = assay: Induction of intracellular ROS accumulation in human U2OS cells at 5 uM incubated for 24 hrs by DCFDA-AM probe-based fluorimetrical analysis relative to control; format: functional, cell-based; how it was run: as §4
U2OS [13] = assay: Drug uptake in human U2OS cells at 5 uM incubated for 24 hrs by fluorimetrical analysis; format: ADME, cell-based; how it was run: as §3
[14] = Drug uptake in human U2OS/DX30 cells at 5 uM incubated for 24 hrs by fluorimetrical analysis; format: ADME, cell-based; how it was run: as §3
[15] = Drug uptake in human U2OS/DX100 cells at 5 uM incubated for 24 hrs by fluorimetrical analysis; format: ADME, cell-based; how it was run: as §3
[16] = Drug uptake in human U2OS/DX580 cells at 5 uM incubated for 24 hrs by fluorimetrical analysis; format: ADME, cell-based; how it was run: as §3
U2OS [17] = assay: Increase in intracellular ROS accumulation in human U2OS/DX30 cells at 5 uM incubated for 24 hrs in presence of hydroxocobalamin by DCFDA-AM probe-based fluorimetrical analysis relative to control; format: functional, cell-based
How it was run: (§5)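 Cells grown in DMEM with 10% FBS at 37 °C, 5% CO2, resistant variants selected in 30, 100 or 580 ng/mL doxorubicin; treated 24 h with 5 μM drug plus 100 μM hydroxocobalamin. 1×10^6 cells loaded 30 min at 37 °C with 5 μM DCFDA-AM in PBS; fluorescence at ex 492/em 517 nm, expressed as nmol ROS/mg protein; duplicates, n = 3.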

U2OS [18] = assay: Increase in intracellular ROS accumulation in human U2OS/DX580 cells at 5 uM incubated for 24 hrs in presence of hydroxocobalamin by DCFDA-AM probe-based fluorimetrical analysis relative to control; format: functional, cell-based; how it was run: as §5
U2OS [19] = assay: Induction of intracellular ROS accumulation in human U2OS/DX100 cells at 5 uM incubated for 24 hrs by DCFDA-AM probe-based fluorimetrical analysis relative to control; format: functional, cell-based; how it was run: as §4
U2OS [20] = assay: Induction of intracellular ROS accumulation in human U2OS/DX30 cells at 5 uM incubated for 24 hrs by DCFDA-AM probe-based fluorimetrical analysis relative to control; format: functional, cell-based; how it was run: as §4
U2OS [21] = assay: Induction of intracellular ROS accumulation in human U2OS/DX580 cells at 5 uM incubated for 24 hrs by DCFDA-AM probe-based fluorimetrical analysis relative to control; format: functional, cell-based; how it was run: as §4
U2OS [22] = assay: Increase in intracellular ROS accumulation in human U2OS cells at 5 uM incubated for 24 hrs in presence of hydroxocobalamin by DCFDA-AM probe-based fluorimetrical analysis relative to control; format: functional, cell-based; how it was run: as §5
U2OS [23] = assay: Increase in intracellular ROS accumulation in human U2OS/DX100 cells at 5 uM incubated for 24 hrs in presence of hydroxocobalamin by DCFDA-AM probe-based fluorimetrical analysis relative to control; format: functional, cell-based; how it was run: as §5
U2OS [24] = assay: Activity at PgP in human […] cells assessed as Vmax measured per mg of protein incubated for 20 mins by fluorimetrical analysis; format: cell-based
How it was run: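 U-2OS/DX580 cells exposed 20 min to 0-50 μM drug, washed, intracellular doxorubicin read fluorimetrically; parallel dishes left a further 10 min at 37 °C before reading. Efflux rate (difference, nmol extruded/min/mg cell protein) plotted against initial concentration; Vmax and Km fitted. Means ± SD, n = 3.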

Chain of DNA topoisomerase 2-alpha (Homo sapiens) (P11388 whole entry): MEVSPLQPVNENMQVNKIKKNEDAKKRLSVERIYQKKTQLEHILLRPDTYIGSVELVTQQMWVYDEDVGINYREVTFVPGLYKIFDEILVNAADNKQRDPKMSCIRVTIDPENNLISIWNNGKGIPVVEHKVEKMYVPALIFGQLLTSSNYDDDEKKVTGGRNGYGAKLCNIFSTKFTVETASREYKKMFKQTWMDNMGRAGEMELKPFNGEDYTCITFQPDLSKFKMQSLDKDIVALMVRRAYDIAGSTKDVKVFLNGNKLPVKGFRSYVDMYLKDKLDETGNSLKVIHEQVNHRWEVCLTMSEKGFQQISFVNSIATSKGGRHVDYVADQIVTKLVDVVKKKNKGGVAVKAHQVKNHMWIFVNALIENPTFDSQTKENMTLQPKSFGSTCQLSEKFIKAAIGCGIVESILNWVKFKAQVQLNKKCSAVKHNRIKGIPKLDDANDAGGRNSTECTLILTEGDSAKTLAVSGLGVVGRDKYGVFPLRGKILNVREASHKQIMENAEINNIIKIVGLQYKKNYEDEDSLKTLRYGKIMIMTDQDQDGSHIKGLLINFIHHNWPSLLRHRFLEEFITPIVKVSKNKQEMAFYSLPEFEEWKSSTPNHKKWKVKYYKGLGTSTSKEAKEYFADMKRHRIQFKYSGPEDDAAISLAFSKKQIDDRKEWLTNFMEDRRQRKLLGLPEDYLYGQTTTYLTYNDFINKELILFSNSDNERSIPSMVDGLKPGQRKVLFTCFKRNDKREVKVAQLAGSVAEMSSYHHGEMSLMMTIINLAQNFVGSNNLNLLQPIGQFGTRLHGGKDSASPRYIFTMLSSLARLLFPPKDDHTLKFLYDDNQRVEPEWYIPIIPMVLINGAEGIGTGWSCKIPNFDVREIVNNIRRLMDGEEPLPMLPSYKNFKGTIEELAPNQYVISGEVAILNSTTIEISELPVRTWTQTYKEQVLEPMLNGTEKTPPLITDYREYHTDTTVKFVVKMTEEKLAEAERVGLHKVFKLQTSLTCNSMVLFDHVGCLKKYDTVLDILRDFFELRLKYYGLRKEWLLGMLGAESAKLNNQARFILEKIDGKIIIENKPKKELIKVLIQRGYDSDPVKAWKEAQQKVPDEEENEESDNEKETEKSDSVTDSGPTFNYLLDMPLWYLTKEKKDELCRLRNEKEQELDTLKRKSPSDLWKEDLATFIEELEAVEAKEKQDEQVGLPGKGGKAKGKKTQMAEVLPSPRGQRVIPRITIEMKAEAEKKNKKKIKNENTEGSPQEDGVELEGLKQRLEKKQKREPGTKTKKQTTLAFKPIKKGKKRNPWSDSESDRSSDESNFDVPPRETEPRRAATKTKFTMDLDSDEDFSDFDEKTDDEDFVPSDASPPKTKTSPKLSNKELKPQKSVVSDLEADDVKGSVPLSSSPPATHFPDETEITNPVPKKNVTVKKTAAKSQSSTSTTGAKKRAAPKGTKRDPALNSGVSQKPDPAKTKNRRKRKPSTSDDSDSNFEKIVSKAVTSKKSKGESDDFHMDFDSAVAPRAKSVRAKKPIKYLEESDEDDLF

Row | inhibition [1] | Stability [2] | Activity [3] | half-life at 200 µM [4] [h] | half-life at 100 µM [5] [h] | Activity [6] | Drug uptake (H9c2 [7]) | Drug uptake (U2OS [13]) | Drug uptake [14] | Drug uptake [15] | Drug uptake [16] | SMILES | Activity (Serum) | Activity (H9c2 [8]) | Activity (H9c2 [9]) | Activity (H9c2 [10]) | Activity (H9c2 [11]) | Activity (U2OS [12]) | other results
1 | inactive | Unstable | Not Active | 0.283 | 0.283 | Not Active | Active |  |  |  |  | COc1cccc2c1C(=O)c1c(O)c3c(c(O)c1C2=O)C[C@@](O)(C(=O)COC(=O)c1csc(=S)s1)C[C@@H]3O[C@H]1C[C@H](N)[C@H](O)[C@H](C)O1.Cl | Active | Non-toxic | Non-toxic | Toxic | Non-toxic | inactive | 
2 | inactive | Stable | Not Active | 5.6 | 3.8 | Not Active | Active | Active | Active | Active | Active | C=CCSSCCC(=O)OCC(=O)[C@]1(O)Cc2c(O)c3c(c(O)c2[C@@H](O[C@H]2C[C@H](N)[C@H](O)[C@H](C)O2)C1)C(=O)c1c(OC)cccc1C3=O.Cl | Active | Toxic | Non-toxic | Toxic |  | inactive | 
3 | inactive | Unstable | Not Active | 0.267 | 0.05 | Not Active | Active |  |  |  |  | COc1cccc2c1C(=O)c1c(O)c3c(c(O)c1C2=O)C[C@@](O)(C(=O)COC(=O)COc1ccc(-c2cc(=S)ss2)cc1)C[C@@H]3O[C@H]1C[C@H](N)[C@H](O)[C@H](C)O1.Cl | Active | Non-toxic | Non-toxic | Toxic | Non-toxic | inactive | 
4 | inactive | Stable | Active | 21.5 | 4.6 | Active | Active | Active | Active | Active | Active | COc1cccc2c1C(=O)c1c(O)c3c(c(O)c1C2=O)C[C@@](O)(C(=O)COC(=O)c1ccc(-c2cssc2=S)cc1)C[C@@H]3O[C@H]1C[C@H](N)[C@H](O)[C@H](C)O1.Cl | Active | Non-toxic | Non-toxic | Toxic | Non-toxic | inactive | Activity (U2OS [17]): Active; Activity (U2OS [18]): Active; Activity (U2OS [19]): inactive; Activity (U2OS [20]): inactive; Activity (U2OS [21]): inactive; Activity (U2OS [22]): Active; Activity (U2OS [23]): Active
5 | inactive | Unstable | Not Active | < 0.0167 | 0.183 | Not Active | Active |  |  |  |  | C=CCSCC(NC(C)=O)C(=O)OCC(=O)[C@]1(O)Cc2c(O)c3c(c(O)c2[C@@H](O[C@H]2C[C@H](N)[C@H](O)[C@H](C)O2)C1)C(=O)c1c(OC)cccc1C3=O.Cl (some centres not stated) | inactive | Non-toxic | Non-toxic | Toxic | Non-toxic | inactive | 
6 | inactive | Stable | Not Active | 3.4 | 0.633 | Not Active | Active | Active | Active | Active | Active | COc1cccc2c1C(=O)c1c(O)c3c(c(O)c1C2=O)C[C@@](O)(C(=O)COC(=O)c1ccc(C(N)=S)cc1)C[C@@H]3O[C@H]1C[C@H](N)[C@H](O)[C@H](C)O1.Cl | Active | Toxic | Non-toxic | Toxic |  | inactive | 
7 |  |  |  |  |  |  |  |  |  |  |  | COC(=O)c1ccc(C(N)=S)cc1 |  | Toxic |  |  |  |  | 
8 |  |  |  |  |  |  |  |  |  |  |  | C=CCSSCCC(=O)OCC |  | Toxic |  |  |  |  | 

Row | SMILES | inhibition [1] | Stability [2] | Activity [3] | half-life at 200 µM [4] [h] | half-life at 100 µM [5] [h] | Activity [6] | Drug uptake (H9c2 [7]) | Drug uptake (U2OS [13]) | Drug uptake [14] | Drug uptake [15] | Drug uptake [16] | Activity (Serum) | Activity (H9c2 [8]) | Activity (H9c2 [9]) | Activity (H9c2 [10]) | Activity (H9c2 [11]) | Activity (U2OS [12]) | other results
9 | COc1cccc2c1C(=O)c1c(O)c3c(c(O)c1C2=O)C[C@@](O)(C(=O)COC(=O)c1ccc(-c2ssc(=S)c2-c2ccccc2)cc1)C[C@@H]3O[C@H]1C[C@H](N)[C@H](O)[C@H](C)O1.Cl | inactive | Stable | Not Active | > 24 | 2.8 | Not Active | Active | Active | Active | Active | Active | Active | Non-toxic | Non-toxic | Toxic | Non-toxic | inactive | Activity (U2OS [17]): Active; Activity (U2OS [18]): Active; Vmax (U2OS [24]): 10.2 nmol/min/mg; Activity (U2OS [19]): inactive; Activity (U2OS [20]): inactive; Activity (U2OS [21]): inactive; Activity (U2OS [22]): Active; Activity (U2OS [23]): Active
